Results reported in ChEMBL document CHEMBL1909547, “Discovery of spiropiperidine-based potent and selective Orexin-2 receptor antagonists” (Bioorg Med Chem Lett, 2011).
Values after ≈ are worked out from the molar mass of the structure shown.

How the values were obtained:
[1] = target: T1, Orexin receptor type 2 (Homo sapiens, UniProt O43614); test: Antagonist activity at OX2R expressed in dihydrofolate reductase deficient CHO cells assessed as inhibition of orexin A-induced intracellular calcium mobilization by FLIPR assay; format: functional, cell-based
T1 sequence (O43614 whole entry): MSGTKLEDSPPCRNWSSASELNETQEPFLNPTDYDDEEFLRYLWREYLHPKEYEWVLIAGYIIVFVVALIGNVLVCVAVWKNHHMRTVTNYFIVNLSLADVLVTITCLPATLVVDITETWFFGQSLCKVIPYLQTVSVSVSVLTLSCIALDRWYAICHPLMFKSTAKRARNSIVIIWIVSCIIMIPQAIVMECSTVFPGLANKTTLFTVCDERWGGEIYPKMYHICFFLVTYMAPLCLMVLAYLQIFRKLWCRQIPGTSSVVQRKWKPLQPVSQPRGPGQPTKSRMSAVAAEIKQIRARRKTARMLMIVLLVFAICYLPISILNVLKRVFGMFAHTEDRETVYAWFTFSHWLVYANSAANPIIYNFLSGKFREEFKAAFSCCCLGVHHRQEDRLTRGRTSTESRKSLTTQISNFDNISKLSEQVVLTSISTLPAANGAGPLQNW

[2] = Selectivity ratio of IC50 for OX1R to IC50 for OX2R
[3] = target: T2, Orexin/Hypocretin receptor type 1 (Homo sapiens, UniProt O43613); test: Antagonist activity at OX1R expressed in dihydrofolate reductase deficient CHO cells assessed as inhibition of orexin A-induced intracellular calcium mobilization by FLIPR assay; format: functional, cell-based
T2 sequence (O43613 whole entry): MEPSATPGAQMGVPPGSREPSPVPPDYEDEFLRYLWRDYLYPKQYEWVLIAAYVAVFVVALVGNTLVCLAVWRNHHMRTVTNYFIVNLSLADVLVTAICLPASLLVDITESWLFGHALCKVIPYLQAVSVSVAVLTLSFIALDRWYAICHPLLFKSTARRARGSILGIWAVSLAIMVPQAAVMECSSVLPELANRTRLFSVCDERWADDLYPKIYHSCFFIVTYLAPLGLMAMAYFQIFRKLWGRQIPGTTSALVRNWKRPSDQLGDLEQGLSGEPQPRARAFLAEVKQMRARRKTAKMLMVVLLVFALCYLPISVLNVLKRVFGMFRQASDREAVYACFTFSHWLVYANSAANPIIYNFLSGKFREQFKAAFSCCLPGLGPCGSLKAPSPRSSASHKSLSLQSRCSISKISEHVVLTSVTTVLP

[4] = Lipophilicity, log D of the compound; format: physicochemical; settings: octanol/water
[5] = Solubility of the compound in stomach simulated fluid JP1; format: physicochemical
Summary of the method: (§1)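 Solubility was measured in the Japanese Pharmacopoeia dissolution fluids. JP1 is the first fluid, an acidic stomach-simulating solution. JP2 is the second fluid, a buffer that mimics intestinal pH.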

[6] = Solubility of the compound in intestine simulated fluid JP2; format: physicochemical; summary of the method: as §1

Compound	IC50 [1]	Ratio IC50 [2]	IC50 [3]	logD [4]	solubility [5]	solubility [6]
O=S(=O)(c1ccccc1)N1CCOC12CCN(c1cnc3ccccc3n1)CC2	230 nM	7	1600 nM	–	–	–
O=C(Nc1ccccc1)N1CCC2(CC1)OCCN2S(=O)(=O)c1ccccc1	710 nM	8.9	6300 nM	1.82	< 70 µg/mL	1700 µg/mL (≈ 4.23 mM)
COc1ccc(S(=O)(=O)N2CCOC23CCN(C(=O)Nc2ccccc2)CC3F)cc1OC (stereo not given)	3.3 nM	450	1500 nM	1.35	5900 µg/mL (≈ 12.3 mM)	4500 µg/mL (≈ 9.38 mM)
O=C(Nc1ccccc1)N1CCC2(OCCN2S(=O)(=O)c2ccccc2)[C@H](F)C1 (mixture of isomers)	170 nM	1.6	280 nM	2.04	45000 µg/mL	34000 µg/mL
O=C(Nc1ccccc1)N1CCC2(OCCN2S(=O)(=O)c2ccccc2)[C@@H](F)C1 (mixture of isomers)	220 nM	11	2500 nM	1.5	8500 µg/mL	12000 µg/mL
O=C(Nc1ccccc1)N1CCC2(OCCN2S(=O)(=O)c2ccccc2)C(F)(F)C1 (racemic)	1000 nM	> 10	> 10000 nM	1.93	21000 µg/mL (≈ 48 mM)	18000 µg/mL (≈ 41.1 mM)
COc1cccc(S(=O)(=O)N2CCOC23CCN(C(=O)Nc2ccccc2)CC3F)c1 (racemic)	130 nM	18	2300 nM	1.75	2100 µg/mL (≈ 4.67 mM)	2400 µg/mL (≈ 5.34 mM)
COc1ccc(S(=O)(=O)N2CCOC23CCN(C(=O)Nc2ccccc2)CC3F)cc1 (racemic)	87 nM	18	1600 nM	1.63	490 µg/mL (≈ 1.09 mM)	580 µg/mL (≈ 1.29 mM)
